Assay results as given in ChEMBL document CHEMBL4390662, “Design, synthesis and biological evaluation of novel α-acyloxy carboxamides via Passerini reaction as caspase 3/7 activators” (Eur J Med Chem, 2019).
In brackets after ≈: the same amount, converted by molar mass. Activity calls are given as the source filed them. No cut-off for these calls is given here.

Columns and labels:
NFS-60 [1] = assay: Induction of apoptosis in mouse NFS60 cells assessed as induction of cell shape loss by phase contrast inverted fluorescence microscopy; type: functional, cell-based
MCF7 [2] = assay: Induction of apoptosis in human MCF7 cells assessed as late apoptotic cells at IC50 incubated for 72 hrs by annexin V/propidium iodide staining based flow cytometry (reference value: 0.01 +/- 0.001%); type: functional
MCF7 [3] = assay: Induction of apoptosis in human MCF7 cells assessed as necrotic cells level at IC50 incubated for 72 hrs by annexin V/propidium iodide staining based flow cytometry (reference value: 0.48%); type: functional
NFS-60 [4] = assay: Induction of apoptosis in mouse NFS60 cells assessed as induction of cell shrinkage by phase contrast inverted fluorescence microscopy; type: functional, cell-based
HepG2 = assay: Induction of apoptosis in human HepG2 cells assessed as late apoptotic cells level at IC50 incubated for 72 hrs by annexin V/propidium iodide staining based flow cytometry (reference value: 0.1%); type: functional
MCF7 [5] = assay: Induction of apoptosis in human MCF7 cells assessed as early apoptotic cells level at IC50 incubated for 72 hrs by annexin V/propidium iodide staining based flow cytometry (reference value: 0.01%); type: functional
MCF7 [6] = assay: Induction of apoptosis in human MCF7 cells assessed as induction of cell shrinkage by phase contrast inverted fluorescence microscopy; type: functional, cell-based
MCF7 [7] = assay: Induction of apoptosis in human MCF7 cells assessed as caspase 3/7 activity using DEVD aminoluciferin as substrate at IC50 after 24 hrs […] relative to control; type: functional
In short: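 Caspase 3/7 activation measured with Caspase-Glo 3/7 kit using a luminogenic caspase-cleavable substrate. […] Reported as percent activation, mean ± SEM.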

MCF7 [8] = assay: Potency index, ratio of doxorubicin IC50 to test compound IC50 against human MCF7 cells; type: functional
WI-38 = assay: Cytotoxicity against human WI38 cells assessed as cell growth inhibition incubated for 72 hrs by MTT assay; type: cell-based; settings: for IC50: Homo sapiens, WI-38, 72 h; for EC100: human, wi-38, 72 h
In short: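 Wi-38 fibroblasts grown in DMEM with 10% FBS and seeded at 5×10^3 per well. Attachment 24 h, then serial concentrations for 72 h at 37°C, 5% CO2. MTT stock (5 mg/mL) added for 3 h at 37°C, DMSO solubilization, absorbance at 570 nm. IC50 estimated.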

Enterococcus faecalis = assay: Antimicrobial activity against Enterococcus faecalis ATCC 29212 incubated for 24 hrs by agar well diffusion assay; type: functional
In short: (§1)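 Nutrient agar spread with 100 µL inoculum: bacteria at 1×10^8 CFU/mL, fungi at 1×10^6 CFU/mL. 10 mm wells loaded with 100 µL of compound in DMSO (final 1 mg/mL). Bacteria incubated 24 h at 37 °C, fungi 48 h at 28 °C. Inhibition zones measured in mm. Ciprofloxacin and fluconazole standards at 1 mg/mL, DMSO negative control.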

Escherichia coli [9] = assay: Antimicrobial activity against Escherichia coli ATCC 25922 incubated for 24 hrs by agar well diffusion assay; type: functional; in short: as §1
Pseudomonas aeruginosa = assay: Antimicrobial activity against Pseudomonas aeruginosa ATCC 27853 incubated for 24 hrs by agar well diffusion assay; type: functional; in short: as §1
Staphylococcus aureus [10] = assay: Antimicrobial activity against Staphylococcus aureus ATCC 25923 incubated for 24 hrs by microdilution assay; type: functional
In short: (§2)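 Two-fold serial dilutions of test solutions made in Mueller Hinton broth and inoculated. Incubated at 37°C for 24 h. MIC taken as the lowest concentration with no growth. Ciprofloxacin is the antibacterial reference, fluconazole the antifungal one, and DMSO the blank.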

Candida albicans [11] = assay: Antimicrobial activity against Candida albicans ATCC 90028 incubated for 24 hrs by microdilution assay; type: functional; in short: as §2
Escherichia coli [12] = assay: Antimicrobial activity against Escherichia coli ATCC 25922 incubated for 24 hrs by microdilution assay; type: functional; settings: ATCC 25922, 24 h; in short: as §2
Staphylococcus aureus [13] = assay: Antimicrobial activity against Staphylococcus aureus ATCC 25923 incubated for 24 hrs by agar well diffusion assay; type: functional; in short: as §1
Candida albicans [14] = assay: Antimicrobial activity against Candida albicans ATCC 90028 incubated for 48 hrs by agar well diffusion assay; type: functional; in short: as §1

With O=C(OC1(C(=O)Nc2ccc([N+](=O)[O-])cc2)CCCCC1)c1ccc([N+](=O)[O-])cc1 the Activity (NFS-60 [1]) was “Active”, the Activity (MCF7 [2]) was 20.439% and the Activity (MCF7 [3]) was 25.02%. The Activity (NFS-60 [4]) was “Active”, the Activity (HepG2) was 20.78% and the Activity (MCF7 [5]) was 1.96%. The Activity (MCF7 [6]) was “Active”, the Activity (MCF7 [7]) was 50.94% and the “Ratio IC50” value (MCF7 [8]) was 2 - 4. The IC50 (WI-38) was 761 nM and the EC100 (WI-38) was 0.149 µM.

With O=C(OC1(C(=O)Nc2ccc([N+](=O)[O-])cc2)CCCCC1)C(O)c1ccccc1 (centres undefined) the “diameter of the inhibition zone (DIZ)” value (Enterococcus faecalis) was “inactive”, the “diameter of the inhibition zone (DIZ)” value (Escherichia coli [9]) was 16 mm and the Activity (NFS-60 [1]) was “Active”. The Activity (MCF7 [2]) was 30.785%, the “diameter of the inhibition zone (DIZ)” value (Pseudomonas aeruginosa) was 14 mm and the Activity (MCF7 [3]) was 23.42%. The Activity (NFS-60 [4]) was “Active”, the Activity (HepG2) was 41.88% and the MIC (Staphylococcus aureus [10]) was “inactive”. The Activity (MCF7 [5]) was 3.76%, the Activity (MCF7 [6]) was “Active” and the Activity (MCF7 [7]) was 55.04%. The MIC (Candida albicans [11]) was “inactive”, the “Ratio IC50” value (MCF7 [8]) was 2 - 4 and the IC50 (WI-38) was 84.4 nM. The EC100 (WI-38) was 0.0507 µM, the MIC (Escherichia coli [12]) was 2570 µM (≈ 1020 µg/mL) and the “diameter of the inhibition zone (DIZ)” value (Staphylococcus aureus [13]) was “inactive”. For the same molecule, the “diameter of the inhibition zone (DIZ)” value (Candida albicans [14]) was “inactive”.

O=C(Cc1ccccc1)OC1(C(=O)Nc2ccc([N+](=O)[O-])cc2)CCCCC1 was tested, and the “diameter of the inhibition zone (DIZ)” value (Enterococcus faecalis) was “inactive”, the “diameter of the inhibition zone (DIZ)” value (Escherichia coli [9]) was 16 mm and the Activity (NFS-60 [1]) was “Active”. The Activity (MCF7 [2]) was 22.09%, the “diameter of the inhibition zone (DIZ)” value (Pseudomonas aeruginosa) was 15 mm and the Activity (MCF7 [3]) was 13.14%. For the same molecule, the Activity (NFS-60 [4]) was “Active”, the Activity (HepG2) was 26.59% and the MIC (Staphylococcus aureus [10]) was “inactive”. The Activity (MCF7 [5]) was 7.06%, the Activity (MCF7 [6]) was “Active” and the Activity (MCF7 [7]) was 43.04%. For the same molecule, the MIC (Candida albicans [11]) was “inactive”, the “Ratio IC50” value (MCF7 [8]) was 2 - 4 and the IC50 (WI-38) was 43.9 nM. The EC100 (WI-38) was 0.032 µM, the MIC (Escherichia coli [12]) was 2680 µM (≈ 1020 µg/mL) and the “diameter of the inhibition zone (DIZ)” value (Staphylococcus aureus [13]) was “inactive”. For the same molecule, the “diameter of the inhibition zone (DIZ)” value (Candida albicans [14]) was “inactive”.
